RGS4 block – inhibitors of human RGS4; P49798; HEK293 M3R/RGS4 inducible, Fluo-4 calcium flux; active compounds read high; triggered by carbachol at its EC20; B-score at 10 µM; hit rate 0.45% among 310,000; AID 463165;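 active means B-score, a plate-corrected calcium signal, over three deviations above library mean, with baseline fluorescence within five deviations of library mean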;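 further: RGS4 expression induced by doxycycline in cells with stable M3 receptor; B-score is computed from the integrated fluorescence ratio over baseline after carbachol; higher B-score means a larger calcium signal and so more RGS4 inhibition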
Target sequence (P49798 whole entry, looked up): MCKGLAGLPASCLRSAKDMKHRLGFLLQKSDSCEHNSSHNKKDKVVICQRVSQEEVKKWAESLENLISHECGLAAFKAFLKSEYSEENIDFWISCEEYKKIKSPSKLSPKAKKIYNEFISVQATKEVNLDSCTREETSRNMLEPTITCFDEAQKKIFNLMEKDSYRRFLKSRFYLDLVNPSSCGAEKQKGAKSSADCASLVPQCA
MrgX1 allo act – allosterically activates human MrgX1 receptor signaling; Q96LB2; MrgX1-HEK293, Fluo-4 calcium flux, FDSS; active compounds read high; B-score at 10 µM; hit rate 0.63% among 310,000; AID 588675;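 active means plate-corrected calcium response at least 3 library SD above typical, normal starting fluorescence, not activating the receptor alone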;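 further: compound read alongside a low EC10 to EC30 dose of BAM8-22 agonist; peak minus trough fluorescence over baseline measured at the second addition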
Target sequence (Q96LB2 whole entry, looked up): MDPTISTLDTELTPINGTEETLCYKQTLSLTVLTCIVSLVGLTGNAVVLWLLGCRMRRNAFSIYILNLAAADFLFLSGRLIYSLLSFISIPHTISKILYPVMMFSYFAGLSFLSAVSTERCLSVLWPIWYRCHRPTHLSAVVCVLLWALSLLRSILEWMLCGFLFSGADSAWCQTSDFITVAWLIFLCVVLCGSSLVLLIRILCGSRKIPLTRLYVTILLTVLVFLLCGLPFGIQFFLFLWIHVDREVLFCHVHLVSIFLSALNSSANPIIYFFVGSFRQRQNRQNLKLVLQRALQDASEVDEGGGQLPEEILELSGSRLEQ
MrgX1 antagonist – blocks BAM8-22 activation of human MrgX1 receptor; B-score at 10 µM; hit rate 1.3% among 310,000; MRGX1-HEK293 calcium flux, Fluo-4, BAM8-22 antagonism; active compounds read low;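 active means calcium-response B-score plate-corrected more than 3 library SD below zero, starting fluorescence within 5 deviations, no agonist response on first addition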;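 further: peak minus trough fluorescence over baseline after final BAM8-22 challenge near maximal dose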
MrgX1 ag – human MrgX1 receptor agonism, primary screen. Q96LB2. MrgX1-HEK293 cells, Fluo-4 calcium fluorescence, agonist mode; active compounds read high. B-score at 10 µM. hit rate 0.44% among 310,000;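 active means calcium response B-score plate-corrected fluorescence ratio at least 3 library SD, with starting fluorescence B-score inside 5 SD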
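Test system: HEK293 cells stably expressing human MrgX1 receptor; Input: fifteen thousand cells per well; Dosing: compound delivered in addition one of three; Schedule: overnight seeding, then 1 h dark dye loading; Technique: Fluo-4 NW calcium fluorescence; Measure: B-scored fluorescence response ratio; Controls: positive and negative controls per plate.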
RGS4 act – RGS4 potentiation or activation. hit rate 0.92% among 310,000. HEK293 M3R/inducible RGS4, carbachol calcium flux Fluo4; active compounds read low. B-score at 10 µM;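 active means B-score of the integrated calcium signal more than 4 SD below the library mean, with starting fluorescence not abnormally high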;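 further: negative B-score means reduced calcium response which marks RGS4 activation or potentiation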
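Detection: kinetic calcium fluorescence imaging with Fluo4-AM dye, 2 µM / Material: HEK293 cells with stable M3R and inducible RGS4 / Schedule: recording 10 s baseline at 1 Hz, 100 s post-agonist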
Numbers stand for hits; i = inactive; nt = not tested or not shown. A selection: hits, their analogues and other compounds. The true share with any hit is near 3.5%.

SMILES	RGS4 block	MrgX1 allo act	MrgX1 antagonist	MrgX1 ag	RGS4 act
CN1Cc2c(c(C#N)c(N)n(C)c2=S)CC1(C)C	i	i	i	i	-9.3
C=CCN1C(=O)NC(=O)/C(=C/c2ccc(N(C)C)c(Br)c2)C1=O	i	i	i	i	i
CCC(CO)(C(=O)OC1C[N+]2(C)CCC1CC2)c1ccccc1 (stereo not given)	i	i	i	i	-8.9
Clc1cnc(Oc2ccc(Oc3ncc(Cl)cc3Cl)cc2)c(Cl)c1	i	13	i	i	i
CCOc1cc2c(cc1OCC)-n1cccc1C(c1ccccc1O)NC2 (stereo not given)	i	i	i	i	i
OC(Cn1c2ccccc2c2ccccc21)C[n+]1cccc2ccccc21 (stereo not given)	i	i	i	i	-7.9
Cn1c(O)c(/C=C/C=Nc2ccccc2)c(=O)n(C)c1=S	i	i	-8.5	i	i
Cn1cccc1/C=C1\C(=O)NC(=O)N(Cc2ccccc2)C1=O	i	i	i	i	i
NC1=C([N+](=O)[O-])C(c2ccc3c(c2)OCO3)c2c(c3ccccc3oc2=O)O1 (stereo not given)	i	i	i	i	i
Cc1[nH]c2ccccc2c1C(=O)C(=O)N1CC2CC(C1)c1cccc(=O)n1C2 (stereo not given)	i	i	i	i	i
COC(=O)C(Cc1ccc(N(CCCl)CCCl)cc1)N=Cc1ccccc1O (stereo not given)	i	i	i	i	-7.1
O=C1NC(=O)C(=Cc2ccc3c(c2)OCO3)C(=O)N1	i	i	i	i	i
CN1C(=O)C(=Cc2ccccc2OS(=O)(=O)c2ccccc2)C(=O)N(C)C1=O	i	i	i	i	i
O=[N+]([O-])c1ccc(N2CCNCC2)cc1N1CCCCCC1	i	11	i	i	i
O=c1[nH]c(=O)n(CC2CCCO2)c(O)c1/C=C1\C=Nc2ccccc21 (stereo not given)	i	i	i	34	i
Cc1cc(=O)oc2c(C)c(OCC(=O)N3C[C@H]4C[C@@H](C3)c3cccc(=O)n3C4)ccc12	i	i	i	i	i
CCCCCSc1cc(OC)c(CCN(C)C)cc1OC	i	i	i	i	-7.7
O=C(O)c1cc[c]([Hg][Cl])cc1	nt	13	i	i	nt
CCOC(=O)c1cccc(-[n+]2c(-c3ccccc3)cc(-c3ccccc3)cc2-c2ccccc2)c1	i	i	-6.8	i	-7.7
CN1C(=O)C(=Cc2ccc(N3CCOCC3)o2)C(=O)N(C)C1=S	i	i	i	i	i
COC(=O)C1=C(N)Oc2c(c(=O)oc3ccccc23)[C@]12C(=O)N(C)c1ccccc12	i	8.6	i	i	i
CC1CCCC(C)N1/N=C/c1c[nH]c2ccc(Br)cc12 (stereo not given)	i	12	i	i	i
C=CCn1c(C)c(C=C2C(=O)NC(=O)NC2=O)c2ccccc21	i	i	i	39	i
CC(C)(C)C(=O)OC[N+](C)(C)CCOC(=O)C(O)(c1ccccc1)C1CCCC1 (stereo not given)	i	i	i	i	-7.5
CCOC(=O)C1=C(N)OC2=C(C(=O)CCC2)C12C(=O)N(CC(N)=O)c1ccccc12 (stereo not given)	i	i	i	i	i
SMILES	RGS4 block	MrgX1 allo act	MrgX1 antagonist	MrgX1 ag	RGS4 act
O=C1/C(=C\c2ccncc2)N2CCC1CC2	i	i	i	i	i
CN(C)C=C1C(=O)N(C2CCCCC2)C(=O)N(C2CCCCC2)C1=O	i	i	i	52	i
NC(N)=N/N=C/c1cn(-c2ccccc2)nc1-c1cccs1	i	i	i	44	i
O=C1NC(=S)N(c2ccccc2)C(=O)/C1=C/c1ccco1	i	i	i	i	i
Cn1cccc1/C=C1/C(=O)NC(=O)N(Cc2ccccc2)C1=O	i	i	i	i	i
CC[n+]1c(/C=C/C=C/c2ccc(N(C)C)cc2)sc2ccccc21	i	i	i	i	i
COC(=O)c1cc(C(O)(C(=O)OC)C(F)(F)F)c(/N=C/N(C)C)s1 (stereo not given)	i	i	i	i	i
O=c1[nH]c(=O)n(-c2ccccc2F)c(O)c1/C=C1\C=Nc2ccccc21	11	i	i	47	i
O=[N+]([O-])c1cc(F)c(N2CCCCCC2)cc1N1CCNCC1	i	i	-5.2	i	i
CN1C(=O)C(=Cc2ccc(N3CCCCCC3)o2)C(=O)N(C)C1=S	nt	i	i	29	nt
CCCC(CCC)C(=O)OC[N+](C)(C)CCOC(=O)C(O)(c1ccccc1)C1CCCC1 (stereo not given)	i	i	i	i	i
OC(c1ccccc1)(c1ccccc1)C1CN2CCC1CC2 (stereo not given)	i	i	i	i	-7.5
Cc1ccc(Oc2cc(NN3CCCCC3)c([N+](=O)[O-])cc2[N+](=O)[O-])c([N+](=O)[O-])c1	i	i	i	i	i
CCCC[N+]12CCC(CC1)C(=C(c1ccccc1)c1ccccc1)C2	i	i	i	i	-8.6
O=C1NC(=S)N(c2ccccc2)C(=O)C1C(c1ccncc1)C1C(=O)NC(=S)N(c2ccccc2)C1=O (stereo not given)	i	i	-7.6	i	i
Cn1c(O)c(C=NC2CCCCCC2)c(=O)[nH]c1=S	i	i	-6.4	i	i
CC(C)OCCCNC(=O)c1c(N)n(CC2CCCO2)c2nc3ccccc3nc12 (stereo not given)	i	i	i	i	-7.2
Cc1cc(/C=C2\C(=O)NC(=S)N(C)C2=O)c(C)n1C1CCCCC1	i	i	i	i	i
Cc1cc(-c2ccccc2)cc(-c2ccccc2)[n+]1CCc1ccccc1	i	i	-4.6	i	-8.2
CCN(CC)C(=O)c1ccc(NC(=O)CN2CCc3cc(OC)c(OC)cc3C2)cc1	i	i	i	i	i
C[n+]1c(-c2ccccc2)cc(-c2ccc(Cl)cc2)cc1-c1ccccc1	i	i	i	i	i
Nc1ccc2ccc3cccc[n+]3c2c1	i	i	i	i	-7.6
Cc1ccccc1N1C(=O)NC(=O)/C(=C\c2ccc3c(c2)CCCN3Cc2ccccc2)C1=O	i	i	i	32	i
CC(=O)O[C@@]12CO[C@@H]1C[C@H](OC1OCC(O)C(O)C1O)[C@@]1(C)C(=O)[C@H](O)C3=C(C)[C@@H](OC(=O)[C@H](O)[C@@H](NC(=O)c4ccccc4)c4ccccc4)C[C@@](O)([C@@H](OC(=O)c4ccccc4)C12)C3(C)C (stereo not given in full)	i	i	i	i	i
CCOC(=O)c1c(-n2c(C)cc(C=C3C(=O)NC(=S)NC3=O)c2C)sc2c1CCCC2	i	i	i	28	i
